CSC inhib: cancer stem cell inhibition; 300,000 tested, 1.1% active; AID 2717; cancer stem cell-like cells viability, luminescence; inhibition, % at 7.5 µM; in the data active = inhibition above about 75%; inconclusive = no clear call, values can overlap the other calls; tested in HMLE shEcad cells
HIF activator: HIF pathway transcriptional activation; U2OS HRE-luciferase reporter, luminescence; normalized: DMSO 0%, desferrioxamine 100%; activation, % at 7.5 µM (by protocol); 300,000 tested, 0.32% active; AID 1910;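 active = mean activation of at least 10% of the iron chelator positive control signal, with at least half of replicates also reaching 10%; inconclusive = mean and replicate majority disagree about reaching 10%; inactive = mean and most replicates under 10%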
PolyA inh: blocks polyadenylation in yeast reporter cells; 300,000 tested, 0.02% active; AID 1875; activity score, % at 12 µM; S. cerevisiae SKY197-pL101 polyadenylation reporter, beta-gal luminescence; efflux-impaired pdr1/pdr3 knockout yeast; score 100 = 6 SD above DMSO;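 active = lowest replicate activity score at least 50, where 100 means six control SD above control mean; inconclusive = lowest score under 50 but half or more replicates reach 50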;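 note: yeast exposed to compound for 9 h at 30 °C; higher score means more reporter readthrough which indicates perturbed polyadenylation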
Calb FLC: affects C. albicans growth with fluconazole | AID 1979 | growth inhibition, % (no concentration beside the values) | C. albicans CaCi-2 (fluconazole-resistant clinical isolate) + fluconazole, Alamar Blue growth, 48 h | 300,000 tested, 0.57% active;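 active = growth inhibition above about 58% in most replicates, limit read from the data, passing the limit was not always enough; inconclusive = exactly half the replicates above a set limit; inactive = most replicates below a set limit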;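 note: all wells also contain fluconazole at 8 µg/ml as a sub-toxic cotreatment; 0% = median of DMSO wells and 100% = median of geldanamycin control wells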
Beta cell apopt: beta cell apoptosis inhibition. protection from apoptosis, % (no concentration beside the values). 300,000 tested, 0.8% active. AID 435005. INS-1E cytokine-induced death, ATP luminescence, 48 h; percent of positive-control rescue, neutral wells zero;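 active = Every replicate reaches about 75%, or at least half do and their mean reaches it too, limit read from the data; inconclusive = At least half of replicates reach the limit but their mean does not; inactive = Under half of replicates reach the limit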;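 note: 0% = cytokine-treated negative control wells and 100% = positive control rescue; higher means more ATP so stronger rescue from cytokine killing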
T cruzi inh: T. cruzi replication inhibition | T. cruzi beta-gal in NIH3T3, luminescence, 90 h | inhibition, % (concentration not given with the values) | 300,000 tested, 1.4% active | AID 1885;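 active = mean inhibition across valid replicates above about 55%, limit read from the data; inconclusive = mean below that limit but half or more replicates reach it; inactive = mean below it, under half of replicates reach it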;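 note: signal also drops with host cell toxicity which is not excluded here; 0% = plate median of DMSO wells and 100% = zero luminescence signal; higher percent means less beta-gal luminescence so fewer parasites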
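System: Mouse NIH/3T3 fibroblasts infected with β-gal-expressing T. cruzi Tulahuen C4 | Quantity: NIH/3T3 cells, 5,000 per well | Reagent: 5000 reporter trypomastigotes per well | Dosing: Compound pinned at 50 nL/well, DMSO | Schedule: 3 h host attachment, then at least 90 h co-culture | Detection: GalScreen luminescence, 60 min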
Starred values were filed as active, the others as inactive; u = inconclusive; x = no result shown. In the library only some 3.1% were active in any assay of this set; here they are far more common.

SMILES	CSC inhib	HIF activator	PolyA inh	Calb FLC	Beta cell apopt	T cruzi inh
Cc1ccc(C)c(S(=O)(=O)NCc2ccncc2)c1	10	-1	3	u	9	1
Oc1ccc(CN2CCc3ccccc3C2)c2cccnc12	60	159*	-68	5	112*	57*
CCCCCCCCCCOC(=O)Cn1c(COc2ccccc2OC)[n+](C)c2ccccc21	93*	1	-5	-12	107*	50
N#C/C(=C\C=C\c1ccccc1[N+](=O)[O-])C(=O)NC1CCCCC1	82*	1	-6	40	-15	-19
CCOc1ccc2nc(NC(=O)c3ccccn3)sc2c1	94*	-1	-14	-27	77*	46
CCc1cc2c(CN3CCN(Cc4ccccc4)CC3)cc(=O)oc2cc1O	5	3	8	-14	4	44
COc1ccccc1NS(=O)(=O)c1cccc(NC(=O)c2sc3ccccc3c2Cl)c1	x	0	-1	-5	2	78*
Cc1c(CN2CCC(CO)(CC3CCCCO3)CC2)cnn1C (stereo not drawn)	1	0	12	-4	0	6
C=CCC[C@H](Cc1ccc(F)cc1)C(=O)O[C@H](CNC(=O)[C@@H](CC=C)CC(=O)N(CCO)Cc1ccccc1)c1ccccc1	97*	x	x	x	17	x
Cc1ccc(C2C(C=Nc3c(C)n(C)n(-c4ccccc4)c3=O)=C(c3ccccc3)Oc3ccccc32)cc1 (stereo not drawn)	x	0	-2	-8	80*	33
Fc1ccccc1Cc1noc(CN2CCN(C/C=C/c3ccccc3)CC2)n1	-6	0	-2	0	8	67*
CSCCC1NC2(C(=O)Nc3c(C)cc(Cl)cc32)[C@@H]2C(=O)N(C3CCCC3)C(=O)[C@H]12 (stereo partly drawn)	1	0	17	84*	x	-8
Cc1ccccc1OCCn1cnc2cc([N+](=O)[O-])ccc2c1=O	10	0	3	-14	1	60*
Cc1nc2ccc3nc(NC(=O)c4ccc5c(c4)OCCO5)sc3c2s1	-7	1	10	-1	-7	-10
O=C(C1CCCN(Cc2ccccc2F)C1)N1CCCCC1 (stereo not drawn)	-9	1	-8	9	3	17
Cc1ccc(OCCCCn2ccnc2)c([N+](=O)[O-])c1	12	0	10	-3	-3	23
N#Cc1c(N2CCN(C(=O)c3ccccc3Cl)CC2)nc(-c2ccccc2)c2c1CCCC2	27	-1	7	14	49	57*
Nc1c(C(=O)Nc2ccc3c(c2)OCCO3)nnn1Cc1cccc(Cl)c1	70	4	13	1	27	-12
Cc1ccc(NC(=O)C2CC(=O)Nc3ncnn32)cc1Cl (stereo not drawn)	-12	-1	2	3	-13	-1
CCCCN=Cc1c(C)[nH]n(-c2ccccc2)c1=S	17	-57	3	-11	-3	3
O=C(Nc1ccc(-c2csc(Nc3ccc(Cl)cc3)n2)cc1)c1cccc(C(F)(F)F)c1	-14	-1	-20	2	12	68*
CCOC(=O)C1=C(c2ccccc2)N=c2s/c(=C\c3cc(OC)c(OC)c(OC)c3)c(=O)n2C1c1cccs1 (stereo not drawn)	-4	0	6	2	-3	63*
CN(Cc1ccc(Cl)s1)C(=O)CCl	5	-2	-15	8	-8	59*
C[C@@H]1C2CC(C/C2=N\NC(=O)c2ccncc2)C1(C)C (stereo partly drawn)	11	0	-3	-6	-9	11
C#CCOCCOCCOCCNc1nc(N2CCN(C(=O)CCCCCCCCCCNC(=O)Cn3cc(CCCCCN)nn3)CC2)nc(N2CCN(C(=O)CCCCCCCCCCNC(=O)[C@H]([C@@H](C)CC)n3cc(CCCCCN)nn3)CC2)n1	-10	x	x	x	39	x
SMILES	CSC inhib	HIF activator	PolyA inh	Calb FLC	Beta cell apopt	T cruzi inh
O=C(Nc1ccccc1Cl)c1ccccc1	-20	2	4	-7	-3	-10
COc1ccc(Nc2nc(N3CCCC3)c3ccccc3n2)cc1	-10	0	-17	12	81*	13
Brc1ccc(N/N=C(/N=Nc2nn[nH]n2)c2ccccc2)cc1	-10	84*	-20	124*	96*	-28
OCCN1CCN(Cc2cc(Br)cc(Br)c2O)CC1	-14	0	2	22	-6	13
O=C(CCOc1ccccc1)N1CCN(c2ccc(O)cc2)CC1	82*	1	13	11	-2	50
Cc1cc(C)c2nc(NNC(=O)c3cc(=O)c4ccccc4o3)sc2c1	79*	1	31	-19	4	-12
CC(Oc1ccccc1)C(=O)N1CCN=C1SCc1ccc(F)cc1 (stereo not drawn)	-3	0	u	5	-2	15
CC(=O)Oc1ccc(N(C(C)=O)S(=O)(=O)c2cccs2)c2ccccc12	-3	-1	-13	51	93*	-5
COc1cc(OC)c2c(-c3ccccc3)cc(=O)oc2c1C(CCN1CCCC(C)C1)c1ccc2c(c1)OCO2 (stereo not drawn)	6	-2	-20	-9	67	21
CC(C)(C)c1ccc2c(c1)OC(C(=O)N/N=C\c1ccncc1)CO2 (stereo not drawn)	-4	0	-12	3	2	0
CCCCc1c(O)nc(SCC(=O)Nc2cccc3ccccc23)n(-c2ccccc2OC)c1=O	-3	0	-5	83*	-10	-6
COC(=O)[C@H](CC(C)C)NC(=O)Nc1ccccc1F	-27	1	8	-1	-6	-8
O=C(NCc1cccs1)C(=O)NCC1OCCCN1S(=O)(=O)c1cc(F)ccc1F (stereo not drawn)	10	0	-7	-7	10	-11
O=C(c1cnc2ccc3ccccc3c2c1)c1cc(F)ccc1O	84*	4	-12	-2	-4	7
CCCCCCOc1ccc(OC(=O)c2ccncc2)cc1	95*	2	7	2	4	29
CC1/C(=N/O)CC(c2ccco2)NC1c1ccco1 (stereo not drawn)	-11	0	-5	-6	2	-15
COc1ccc(C)c2sc(N(CCCN(C)C)C(=O)CS(=O)(=O)c3ccc(F)cc3)nc12	0	0	-7	-2	x	14
Cc1cc(O)c(Sc2ncn[nH]2)cc1NS(=O)(=O)c1ccc(Cl)cc1	x	x	x	x	-6	x
CCCCCCC(=O)N1C/C=C\C(c2ccc(OC)cc2)N(Cc2ccc(F)cc2)C(=O)[C@H]1Cc1ccccc1 (stereo partly drawn)	35	0	15	5	100*	37
Cc1cc(C)cc(C(=O)Nc2nnc(SCC(=O)N3CCCc4ccccc43)s2)c1	75*	0	14	-6	-10	-10
CCC(=O)Nc1ccc(C(=O)Cn2ncc(Cl)c(Cl)c2=O)cc1	u	4	-5	8	-29	49
O=C(C1CCCN(Cc2ccccc2F)C1)N1CCc2ccccc2C1 (stereo not drawn)	-8	108*	9	-18	-12	28
